Calls of active or inactive are those of the source. The calls are words filed in the database; no cut-off is given here.
Legend:
[1] = biological target: T1, Adrenergic receptor alpha-1 (Rattus norvegicus, UniProt P15823+P23944+P43140); assay: Displacement of [3H]prazosin from alpha1 adrenoceptor in rat cerebral cortex after 30 mins by microbeta scintillation counting; assay type: tissue-based
T1 sequence (P15823 whole entry): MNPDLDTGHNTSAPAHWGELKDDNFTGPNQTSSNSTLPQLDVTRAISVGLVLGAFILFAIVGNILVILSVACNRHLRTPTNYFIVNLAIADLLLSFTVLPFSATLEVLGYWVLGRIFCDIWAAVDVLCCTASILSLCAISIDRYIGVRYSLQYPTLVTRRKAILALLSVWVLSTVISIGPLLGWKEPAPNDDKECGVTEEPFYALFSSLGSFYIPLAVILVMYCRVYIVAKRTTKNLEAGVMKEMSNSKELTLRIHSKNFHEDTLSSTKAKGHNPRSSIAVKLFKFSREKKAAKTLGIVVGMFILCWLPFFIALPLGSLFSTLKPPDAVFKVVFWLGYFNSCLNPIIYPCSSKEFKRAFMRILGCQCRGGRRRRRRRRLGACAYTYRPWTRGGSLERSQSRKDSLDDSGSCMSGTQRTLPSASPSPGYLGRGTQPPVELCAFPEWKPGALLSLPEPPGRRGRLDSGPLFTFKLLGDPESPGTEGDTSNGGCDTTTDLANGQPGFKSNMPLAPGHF
T1 sequence (P23944 whole entry): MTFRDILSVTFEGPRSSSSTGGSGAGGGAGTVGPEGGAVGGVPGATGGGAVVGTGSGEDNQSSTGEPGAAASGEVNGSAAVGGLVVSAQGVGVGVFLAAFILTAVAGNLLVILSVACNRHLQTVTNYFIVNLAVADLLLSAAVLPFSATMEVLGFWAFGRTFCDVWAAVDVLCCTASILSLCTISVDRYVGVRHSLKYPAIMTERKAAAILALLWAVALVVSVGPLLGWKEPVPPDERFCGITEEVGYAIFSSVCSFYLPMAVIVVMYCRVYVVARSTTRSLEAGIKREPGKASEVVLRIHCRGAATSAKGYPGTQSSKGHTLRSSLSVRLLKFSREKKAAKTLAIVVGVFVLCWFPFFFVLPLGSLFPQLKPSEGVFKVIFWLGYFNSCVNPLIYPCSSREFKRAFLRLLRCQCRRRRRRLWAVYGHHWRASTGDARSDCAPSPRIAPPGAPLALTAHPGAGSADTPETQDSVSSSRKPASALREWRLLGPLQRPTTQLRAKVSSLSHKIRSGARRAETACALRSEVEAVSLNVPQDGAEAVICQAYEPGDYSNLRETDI
T1 sequence (P43140 whole entry): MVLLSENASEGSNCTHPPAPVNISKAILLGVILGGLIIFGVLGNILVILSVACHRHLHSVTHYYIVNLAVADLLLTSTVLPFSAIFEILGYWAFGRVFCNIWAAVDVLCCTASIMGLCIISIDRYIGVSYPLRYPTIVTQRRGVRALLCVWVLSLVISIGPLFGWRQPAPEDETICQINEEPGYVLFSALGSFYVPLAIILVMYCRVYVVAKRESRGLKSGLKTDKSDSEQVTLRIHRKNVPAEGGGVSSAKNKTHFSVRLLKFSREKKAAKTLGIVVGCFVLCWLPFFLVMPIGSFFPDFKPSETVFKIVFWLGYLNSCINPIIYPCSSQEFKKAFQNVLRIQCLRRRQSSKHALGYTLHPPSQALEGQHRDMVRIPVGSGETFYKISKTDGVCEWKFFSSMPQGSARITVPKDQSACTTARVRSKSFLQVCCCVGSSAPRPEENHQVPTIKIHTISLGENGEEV
Procedure, shortened: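 Rat cerebral cortex homogenised in ice-cold 50 mM Tris-HCl (pH 7.6 at 25 °C), washed twice at 20000×g and resuspended at 10 mg wet weight/ml. Incubated with [3H]prazosin (19.5 Ci/mmol) and test compound for 30 min at 25 °C. Nonspecific binding defined with 10 µM phentolamine. GF/B filtration, scintillation counting, three-parameter logistic competition fit.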

[2] = tested on: Rattus norvegicus; assay: Antiarrhythmic activity in Wistar rat assessed as effect on heart beat at 5 mg/kg, iv after 1 min; assay type: functional
Procedure, shortened: (§1)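 Male Wistar rats (180–250 g), anaesthetised with thiopental 60 mg/kg ip. Compound given iv in water at 10 mg/kg, or at a lower starting dose of 5 or 2.5 mg/kg. Standard lead II ECG recorded at 50 mm/s just before dosing and at 1, 5 and 15 min after. Heart rate and P–Q, Q–T and QRS intervals were read. n=6 per group, mean ± SEM, one-way ANOVA.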

[3] = tested on: Rattus norvegicus; assay: Antiarrhythmic activity in Wistar rat assessed as effect on heart beat at 5 mg/kg, iv after 5 mins; assay type: functional; procedure, shortened: as §1
[4] = tested on: Rattus norvegicus; assay: Antiarrhythmic activity in Wistar rat assessed as effect on heart beat at 5 mg/kg, iv after 15 mins; assay type: functional; procedure, shortened: as §1
[5] = tested on: Rattus norvegicus; assay: Cardiotoxicity in Wistar rat assessed as effect on P-Q interval at 5 mg/kg, iv after 1 min; assay type: toxicity, organism-based; parameters: dose 5 mg/kg, route intravenous; details: in vivo; procedure, shortened: as §1
[6] = tested on: Rattus norvegicus; assay: Cardiotoxicity in Wistar rat assessed as effect on P-Q interval at 5 mg/kg, iv after 5 mins; assay type: toxicity, organism-based; parameters: dose 5 mg/kg, route intravenous; details: in vivo; procedure, shortened: as §1
[7] = tested on: Rattus norvegicus; assay: Cardiotoxicity in Wistar rat assessed as effect on P-Q interval at 5 mg/kg, iv after 15 mins; assay type: toxicity, organism-based; parameters: dose 5 mg/kg, route intravenous; details: in vivo, 0.25 h; procedure, shortened: as §1
[8] = tested on: Rattus norvegicus; assay: Cardiotoxicity in Wistar rat assessed as effect on Q-T interval at 5 mg/kg, iv after 1 min; assay type: toxicity, organism-based; parameters: dose 5 mg/kg, route intravenous; details: in vivo; procedure, shortened: as §1
[9] = tested on: Rattus norvegicus; assay: Cardiotoxicity in Wistar rat assessed as effect on Q-T interval at 5 mg/kg, iv after 5 mins; assay type: toxicity, organism-based; parameters: dose 5 mg/kg, route intravenous; details: in vivo; procedure, shortened: as §1
[10] = tested on: Rattus norvegicus; assay: Cardiotoxicity in Wistar rat assessed as effect on Q-T interval at 5 mg/kg, iv after 15 mins; assay type: toxicity, organism-based; parameters: dose 5 mg/kg, route intravenous; details: in vivo, 0.25 h; procedure, shortened: as §1
[11] = tested on: Rattus norvegicus; assay: Cardiotoxicity in Wistar rat assessed as effect on QRS interval at 5 mg/kg, iv after 1 min; assay type: toxicity, organism-based; parameters: dose 5 mg/kg, route intravenous; details: in vivo; procedure, shortened: as §1
[12] = tested on: Rattus norvegicus; assay: Cardiotoxicity in Wistar rat assessed as effect on QRS interval at 5 mg/kg, iv after 5 mins; assay type: toxicity, organism-based; parameters: dose 5 mg/kg, route intravenous; details: in vivo; procedure, shortened: as §1
[13] = tested on: Rattus norvegicus; assay: Cardiotoxicity in Wistar rat assessed as effect on QRS interval at 5 mg/kg, iv after 15 mins; assay type: toxicity, organism-based; parameters: dose 5 mg/kg, route intravenous; details: in vivo, 0.25 h; procedure, shortened: as §1
[14] = tested on: Rattus norvegicus; assay: Antiarrhythmic activity in iv dosed Wistar rat assessed as protection against barium chloride-induced extrasystoles administered 15 mins prior to barium chloride-challenge; assay type: functional, Heart
Procedure, shortened: (§2)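 Szekeres model in male Wistar rats. Activity is gradual disappearance of arrhythmia with restored sinus rhythm; protection against disturbances and death scored. Groups of 6 animals.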

[15] = tested on: Rattus norvegicus; assay: Antiarrhythmic activity in dosed Wistar rat assessed as protection against barium chloride-induced fibrillation administered 15 mins prior to barium chloride-challenge; assay type: functional, Heart; procedure, shortened: as §2
[16] = tested on: Rattus norvegicus; assay: Antiarrhythmic activity in Wistar rat assessed as protection against adrenaline-induced extrasystoles at 2.5 to 10 mg/kg, iv administered 15 mins prior to adrenaline-challenge; assay type: functional, organism-based; details: Heart
Procedure, shortened: (§3)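 Szekeres model in male Wistar rats anaesthetised with thiopental (60 mg/kg ip). Test compound given iv in water (2.5–10 mg/kg) 15 min before adrenaline 20 µg/kg iv. Scored for extrasystoles, bigeminy and mortality; activity means no premature beats and inhibited arrhythmia versus controls.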

[17] = tested on: Rattus norvegicus; assay: Antiarrhythmic activity in Wistar rat assessed as protection against adrenaline-induced bigeminy at 2.5 to 10 mg/kg, iv administered 15 mins prior to adrenaline-challenge; assay type: functional, organism-based; details: Heart; procedure, shortened: as §3
[18] = tested on: Rattus norvegicus; assay: Antiarrhythmic activity in barium chloride-induced Wistar rat arrhythmia model assessed as protection against mortality at 2.5 to 10 mg/kg, iv administered 15 mins prior to barium chloride-challenge; assay type: functional, organism-based; details: Heart; procedure, shortened: as §2
[19] = tested on: Rattus norvegicus; assay: Antiarrhythmic activity in iv dosed Wistar rat assessed as protection against adrenaline-induced arrhythmia administered 15 mins prior to adrenaline-challenge; assay type: functional; details: Heart; procedure, shortened: as §3
[20] = tested on: Rattus norvegicus; assay: Hypotensive activity in normotensive Wistar rat assessed as decrease in systolic blood pressure at 2.5 to 10 mg/kg, iv at 1 min; assay type: organism-based, Artery; parameters: dose 2.5-10 mg/kg, route intravenous; details: in vivo
Procedure, shortened: (§4)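 Right carotid artery cannulated with heparin-saline-filled tubing for blood pressure recording. After 5 min stabilisation, compound injected iv into the caudal vein (2.5–10 mg/kg, 1 ml/kg). Systolic and diastolic pressure followed for 60 min. n=6 per group, mean ± SEM, one-way ANOVA.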

[21] = tested on: Rattus norvegicus; assay: Hypotensive activity in normotensive Wistar rat assessed as decrease in diastolic blood pressure at 2.5 to 10 mg/kg, iv at 1 min; assay type: organism-based, Artery; parameters: dose 2.5-10 mg/kg, route intravenous; details: in vivo; procedure, shortened: as §4
[22] = tested on: Rattus norvegicus; assay: Hypotensive activity in normotensive Wistar rat assessed as decrease in systolic blood pressure at 2.5 to 10 mg/kg, iv after 1 min measured up to 60 mins; assay type: organism-based, Artery; parameters: dose 2.5-10 mg/kg, route intravenous; details: in vivo; procedure, shortened: as §4
[23] = tested on: Rattus norvegicus; assay: Hypotensive activity in normotensive Wistar rat assessed as decrease in diastolic blood pressure at 2.5 to 10 mg/kg, iv after 1 min measured up to 60 mins; assay type: organism-based, Artery; parameters: dose 2.5-10 mg/kg, route intravenous; details: in vivo; procedure, shortened: as §4
[24] = tested on: Rattus norvegicus; assay: Antiarrhythmic activity in iv dosed Wistar rat assessed as protection against adrenaline-induced extrasystoles administered 15 mins prior to adrenaline-challenge; assay type: functional, organism-based; details: Heart; procedure, shortened: as §3
[25] = tested on: Rattus norvegicus; assay: Antiarrhythmic activity in iv dosed Wistar rat assessed as protection against adrenaline-induced bigeminy administered 15 mins prior to adrenaline-challenge; assay type: functional, organism-based; details: Heart; procedure, shortened: as §3

CN1C(=O)N(CC(O)CN2CCN(c3ccccc3F)CC2)C(c2ccccc2)(c2ccccc2)C1=O.Cl (racemic)
Ki [1]: 0.5646 µM | pKi [1]: 6.25 | Activity [2]: 272 min⁻¹ | Activity [3]: 251 min⁻¹ | Activity [4]: 258 min⁻¹ | Activity [5]: 64 ms | Activity [6]: 62 ms | Activity [7]: 59 ms | Activity [8]: 81 ms | Activity [9]: 74 ms | Activity [10]: 68 ms | Activity [11]: 20 ms | Activity [12]: 17 ms | Activity [13]: 16 ms | Activity [14]: >50% | Activity [15]: >50% | Activity [16]: Active | Activity [17]: Active | Activity [18]: Active | ED50 [19]: 1.92 mg/kg | Activity [20]: Toxic | Activity [21]: Toxic | Activity [22]: Non-toxic | Activity [23]: Non-toxic

c1ccc(CC2=NCCN2)cc1 [TOLAZOLINE]
Activity [24]: Active | Activity [25]: Active | ED50 [19]: 3.4 mg/kg

Reference: ChEMBL document CHEMBL2040780, “Antiarrhythmic properties of phenylpiperazine derivatives of phenytoin with α₁-adrenoceptor affinities” (Bioorg Med Chem, 2012)
